The record followed here is ChEMBL document CHEMBL2412956, “Synthesis and biological activity evaluation of 5-pyrazoline substituted 4-thiazolidinones” (Eur J Med Chem, 2013).

Series [1] can be described thus: Selectivity index, ratio of CC50 for MDCK cells to EC50 for Influenza B virus (B/Florida/4/2006). In kind it is toxicity, cell-based. To be noted: dog, read-out: Ratio CC50/EC50.
The nature of series [2]: Selectivity index, ratio of CC50 for MDCK cells to EC50 for Influenza A virus (A/duck/Minnesota/1525/1981(H5N1)). In kind it is toxicity, cell-based. The following applies: dog, read-out: Ratio CC50/EC50.
Series [3] in a line: Selectivity index, ratio of CC50 for MDCK cells to EC50 for Influenza A virus (A/California/07/2009(H1N1)). The class given is toxicity, cell-based. To be noted: dog, read-out: Ratio CC50/EC50.
Series [4] is described as follows: Antiviral activity against SARS coronavirus Urbani infected in MDCK cells assessed as inhibition of virus-induced cytopathic effect by cell-based neutral red uptake assay. To be noted: Severe acute respiratory syndrome-related coronavirus. In kind it is functional. On the technique in general: Protection from cytopathic effect is a common read-out in antiviral testing.

The next series relates to Influenza B virus. Put plainly: Antiviral activity against Influenza B virus (B/Florida/4/2006) infected in MDCK cells assessed as inhibition of virus-induced cytopathic effect by cell-based neutral red uptake assay. In kind it is functional. To be noted: B/Florida/4/2006, MDCK.
The test system of series [5] is Trypanosoma brucei brucei. In words: Antitrypanosomal activity against bloodstream form of Trypanosoma brucei brucei 90-13 assessed as parasite growth inhibition after 72 hrs by resazurin-based fluorescence assay. The class given is functional, organism-based. To be noted: 90-13, 72 h. The essentials:
(§1)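 Bloodstream forms of strain 90-13 or Feo were grown in HMI9 with 10% FCS at 37 °C under 5% CO₂. Log-phase parasites were seeded at 10⁵ cells/ml and exposed for 72 h to 10–0.625 μg/ml drug from DMSO stocks, with DMSO as control. Resazurin was added at 45 μM final, and fluorescence was read 4 h later. IC₅₀ was taken from the dose–response curve as the mean of three independent experiments.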
(In general: Alamar Blue is a resazurin reagent that responds to reducing activity.)

The test system of series [6] is Trypanosoma brucei gambiense. In words: Antitrypanosomal activity against bloodstream form of Trypanosoma brucei gambiense Feo assessed as parasite growth inhibition after 72 hrs by resazurin-based fluorescence assay. In kind it is functional, organism-based. The essentials:
as §1

The test system of the next series is MDCK. Put plainly: (§2) Cytotoxicity against MDCK cells. The class given is cell-based, Canis lupus familiaris. To be noted: dog, mdck. The essentials: (§3)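 Cytotoxicity was measured in uninfected wells run alongside the antiviral plates, across eight half-log dilutions in MEM. Cells were stained with neutral red, and the extracted dye was read at 540 nm. CC₅₀, the concentration giving 50% cytotoxicity, was obtained by regression, and values are reported in μM.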

Series [7] deals with Influenza A virus. In words: Antiviral activity against Influenza A virus (A/duck/Minnesota/1525/1981(H5N1)) infected in MDCK cells assessed as inhibition of virus-induced cytopathic effect by cell-based neutral red uptake assay. The class given is functional, organism-based.
The test system of series [8] is Influenza A virus. In words: Antiviral activity against Influenza A virus (A/Perth/16/2009(H3N2)) infected in MDCK cells assessed as inhibition of virus-induced cytopathic effect by cell-based neutral red uptake assay. In kind it is functional, organism-based.
Series [9] has as its system Influenza A virus. In words: Antiviral activity against Influenza A virus (A/California/07/2009(H1N1)) infected in MDCK cells assessed as inhibition of virus-induced cytopathic effect by cell-based neutral red uptake assay. The class given is functional, organism-based.
Series [10] in a line: Selectivity index, ratio of CC50 for MDCK cells to EC50 for SARS coronavirus Urbani. The class given is toxicity, cell-based. The following applies: dog, read-out: Ratio CC50/EC50.
A further series concerns UO-31. In words: Cytotoxicity against human UO31 cells assessed as cell growth at 10 uM after 48 hrs by SRB assay relative to control. In kind it is functional. The following applies: UO-31, 48 h, read-out: Activity. Put shortly: (§4)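 Single-dose NCI screen: compound at 10⁻⁵ M added to tumor cell cultures and incubated for 48 h. The SRB protein-binding dye end point was read spectrophotometrically. Results are percent growth of treated cells relative to untreated controls.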

The nature of series [11]: Selectivity index, ratio of CC50 for MDCK cells to EC50 for Influenza A virus (A/Perth/16/2009(H3N2)). The class given is toxicity, cell-based. The following applies: dog, read-out: Ratio CC50/EC50.
Series [12] can be described thus: as §2. In kind it is cell-based, Canis lupus familiaris. The following applies: dog, MDCK cells. Put shortly: as §3
The test system of another series is CCRF-CEM. In words: Cytotoxicity against human CCRF-CEM cells assessed as cell growth at 10 uM after 48 hrs by SRB assay relative to control. In kind it is functional. To be noted: read-out: Activity. Put shortly:
(§5)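 This was the NCI primary screen, with compound added once at 10⁻⁵ M and cultures incubated for 48 h. The endpoint was sulforhodamine B protein staining. Results are expressed as percent growth of treated cells relative to untreated control cells.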
(In general: Sulforhodamine B stains cellular protein and so reports cell mass.)

A further series relates to HOP-92. In words: Cytotoxicity against human HOP92 cells assessed as cell growth at 10 uM after 48 hrs by SRB assay relative to control. The class given is functional. The following applies: HOP-92, 48 h, read-out: Activity. Put shortly: as §5
The next series has as its system T47D. In words: Cytotoxicity against human T47D cells assessed as cell growth at 10 uM after 48 hrs by SRB assay relative to control. To be noted: read-out: Activity. The class given is functional. Put shortly:
as §4

Another series relates to Trypanosoma cruzi. Put plainly: Antitrypanosomal activity against […] form of Trypanosoma cruzi Y infected in monkey […] cells assessed as parasite growth inhibition after 15 hrs by trypan blue staining-based hemocytometric analysis. The class given is functional, organism-based.
In a further series the test system is K562. In words: Cytotoxicity against human K562 cells assessed as cell growth at 10 uM after 48 hrs by SRB assay relative to control. The class given is functional. The following applies: K562, 48 h, read-out: Activity. The essentials:
as §5

The structures appear in SMILES notation.

In general, EC50 refers to the concentration giving half of the maximal effect. The term IC50 denotes the concentration that inhibits the measured activity by half. A word on the CC50: it is the concentration that lowers cell viability or growth by half. As to `Cc1ccc(NC(=O)CN2C(=O)SC(N3N=C(c4ccc5ccccc5c4)CC3c3ccc(Cl)cc3)C2=O)cc1` (configuration not stated), the selectivity ratio was 1.3 in series [1], 1.1 in series [2] and 1.3 in [3]. Moreover, the EC50 in series [4] was above 351 µM; in the series on Influenza B virus, 35.1 µM; in the series on Influenza A virus [7] it was 51 µM; with Influenza A virus [8], above 13.3 µM; in the series on Influenza A virus [9], 54.5 µM. For the same compound, the IC50 in [5] turned out to be 5.43 µM; in series [6], 2.53 µM. The compound also gave a CC50 in the series with MDCK above 13.3 µM.
As to `COc1ccc(C2CC(c3ccc4ccccc4c3)=NN2C2SC(=O)N(CN3CCN(Cc4ccccc4)CC3)C2=O)cc1` (configuration not stated), the selectivity ratio came out at 1.6 in series [10], 1 in [1] and 1.1 in series [3]. The EC50 in series [4] was 21.5 µM; in the series with Influenza B virus, 57.8 µM; in the series on Influenza A virus [7], above 24.8 µM; in the series on Influenza A virus [8] it was above 6.6 µM; in the series with Influenza A virus [9] it was 13.7 µM. Moreover, in the series on UO-31, the growth at 10 µM was found to be 74.5%. This compound displayed a CC50 with MDCK of 6.6 µM.
For the compound `COc1ccc(C2CC(c3ccc4ccccc4c3)=NN2C2SC(=O)NC2=O)cc1` (configuration not stated), the selectivity ratio in [1] is 1.8; in series [11], 1.4; in series [2], 1.6; in [3], 1.1. Moreover, the concentration for a half-maximal effect (EC50) was above 23.5 µM in [4]; 4.55 µM in the series with Influenza B virus; 7.9 µM with Influenza A virus [7]; 4.31 µM in the series on Influenza A virus [8]; 9.82 µM with Influenza A virus [9]. Moreover, the growth at 10 µM in the series with UO-31 was 77.5%. For the same compound, the values for the IC50 in series [5] and in series [6] were 13.9 µM and 6.66 µM, respectively. Also, half-maximal cytotoxicity in the series on MDCK (CC50) was put at 6.23 µM.
In the case of `COc1ccc(C2CC(c3ccc4ccccc4c3)=NN2C2SC(=O)N(CC(=O)Nc3ccc(C)cc3)C2=O)cc1` (configuration not stated), the selectivity ratio in series [1] was 2.1; in series [11], 1.4; in series [2], above 16.3; in [3], 1.6. The EC50 is above 313 µM in [4]; 79.7 µM with Influenza B virus; 21.8 µM with Influenza A virus [7]; 53.1 µM in the series with Influenza A virus [8]; 142 µM in the series on Influenza A virus [9]. The growth at 10 µM in the series with UO-31 was 76.6%. The compound also returned a CC50 in the series with MDCK above 74.4 µM.
Turning to `NC(=O)c1ncn([C@@H]2O[C@H](CO)[C@@H](O)[C@H]2O)n1` [RIBAVIRIN], in series [12], the CC50 was above 324 µM. The EC50 in the series with Influenza A virus [7] is 18.4 µM; with Influenza A virus [8] it was 18.4 µM; in the series on Influenza A virus [9], 23.8 µM.
`COc1ccc(NC(=O)CN2C(=O)S/C(=C\C(=O)N3N=C(c4ccc5ccccc5c4)CC3c3ccc(OC)cc3)C2=O)cc1` (configuration not stated): the growth at 10 µM in the series on CCRF-CEM amounted to 74.7%.
On to `COc1ccc(C2CC(c3ccc4ccccc4c3)=NN2C2SC(=O)N(CN3CCCCC3)C2=O)cc1` (configuration not stated), for which the growth at 10 µM in the series with HOP-92 stood at 69.5%.
In the case of `CCN1CCN(CN2C(=O)SC(N3N=C(c4ccc5ccccc5c4)CC3c3ccc(Cl)cc3)C2=O)CC1` (configuration not stated), the results for the selectivity ratio in series [1], in [2] and in [3] were 2.1, 1.4 and 1.1, respectively. In addition, the EC50 in [4] was above 16.8 µM; in the series on Influenza B virus, 4.01 µM; with Influenza A virus [7], 4.38 µM; with Influenza A virus [8], above 2.37 µM; in the series on Influenza A virus [9], 4.01 µM. The compound also came in with a CC50 in the series on MDCK of 2.37 µM.
As for `COc1ccc(C2CC(c3ccc4ccccc4c3)=NN2C(=O)/C=C2\SC(=O)NC2=O)cc1` (configuration not stated), the growth at 10 µM with T47D was determined as 78.7%.
Turning to `COc1ccc(C2CC(c3ccc4ccccc4c3)=NN2C2SC(=O)N(CN3CCN(C(C)=O)CC3)C2=O)cc1` (configuration not stated), the growth at 10 µM in the series on UO-31 came to 82.2%.
As to `CCC1SC(N/N=C\CSc2ccccc2)=NC1=O` (configuration not stated), in the series on Trypanosoma cruzi, the IC50 was determined as 0.3 µM.
In the case of `O=C1NC(=O)C(N2N=C(c3ccc4ccccc4c3)CC2c2ccc(Cl)cc2)S1` (configuration not stated), the selectivity ratio in [1] turned out to be 1.6; in [11], 1; in series [2], 1.2; in series [3] it was 1. Besides, the EC50 was above 23.2 µM in [4]; 3.08 µM with Influenza B virus; 5.21 µM with Influenza A virus [7]; 2.84 µM with Influenza A virus [8]; 4.27 µM with Influenza A virus [9]. Besides, in the series on HOP-92, the growth at 10 µM is 74.9%.
For the compound `N=C(N)c1ccc(OCCCCCOc2ccc(C(=N)N)cc2)cc1` [PENTAMIDINE], in [6], the half-inhibitory concentration (IC50) was 0.0053 µM.
`CC(=O)N1CCN(CN2C(=O)SC(N3N=C(c4ccc5ccccc5c4)CC3c3ccc(Cl)cc3)C2=O)CC1` (configuration not stated): the growth at 10 µM in the series on K562 was 76.4%.
Take `COc1ccc(NC(=O)CN2C(=O)SC(N3N=C(c4ccc5ccccc5c4)CC3c3ccc(Cl)cc3)C2=O)cc1` (configuration not stated): the selectivity ratio in [1] was 1.4; in series [11] it was 1.3; in series [2] it was 1.5; in series [3] it was 1.5. Moreover, the EC50 in series [4] was above 342 µM; with Influenza B virus it was 95.7 µM; in the series on Influenza A virus [7] it was 179 µM; with Influenza A virus [8], 18.8 µM; in the series with Influenza A virus [9], 120 µM. Moreover, the figures for the IC50 in [5] and in [6] were 11.3 µM and 6.1 µM, respectively. In the series with MDCK, the CC50 is above 25.6 µM.
